Results on eight compounds are retold here after ChEMBL document CHEMBL3421560, “Search for factors affecting antibacterial activity and toxicity of 1,2,4-triazole-ciprofloxacin hybrids” (Eur J Med Chem, 2015).

Assay [1] deals with Staphylococcus aureus. The assay can be described thus: Antimicrobial activity against methicillin-susceptible Staphylococcus aureus ATCC 25923 after 18 hrs by broth microdilution method. Type of assay: functional. To be noted: ATCC 25923, 18 h. For orientation: In broth dilution the organism is exposed to a series of concentrations in liquid medium.
Assay [2] deals with Staphylococcus aureus. The assay can be described thus: Antimicrobial activity against methicillin-susceptible Staphylococcus aureus ATCC 6538 after 18 hrs by broth microdilution method. It is filed as functional. To be noted: ATCC 6538, 18 h.
Assay [3] has as its system Staphylococcus aureus. The assay can be described thus: Antimicrobial activity against Staphylococcus aureus Microbank 14001 after 18 hrs by broth microdilution method. Type of assay: functional. To be noted: Microbank 14001, 18 h.
The test system of assay [4] is Staphylococcus epidermidis. The assay can be described thus: Antimicrobial activity against Staphylococcus epidermidis ATCC 12228 after 18 hrs by broth microdilution method. To be noted: ATCC 12228, 18 h. It is filed as functional.
A further assay relates to Bacillus subtilis. The assay can be described thus: Antimicrobial activity against Bacillus subtilis […] after 18 hrs by broth microdilution method. It is filed as functional.
In the next assay the test system is Bacillus cereus. Briefly: Antimicrobial activity against Bacillus cereus ATCC 10876 after 18 hrs by broth microdilution method. It is filed as functional. To be noted: ATCC 10876, 18 h.
In a further assay the test system is Micrococcus luteus. The assay can be described thus: Antimicrobial activity against Micrococcus luteus ATCC 10240 after 18 hrs by broth microdilution method. It is filed as functional. To be noted: ATCC 10240, 18 h.
For assay [5], the system named is Staphylococcus aureus. The assay can be described thus: Ratio of MBC for methicillin-susceptible Staphylococcus aureus ATCC 25923 to MIC for methicillin-susceptible Staphylococcus aureus ATCC 25923. Type of assay: functional. The gist of the method:
(§1)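 MBC taken as lowest concentration giving >99.9% CFU reduction of the initial inoculum; value is MBC divided by MIC for the same strain.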

For assay [6], the system named is Staphylococcus aureus. The assay can be described thus: Ratio of MBC for methicillin-susceptible Staphylococcus aureus ATCC 6538 to MIC for methicillin-susceptible Staphylococcus aureus ATCC 6538. It is filed as functional. In a few lines: as §1
In assay [7] the test system is Staphylococcus aureus. Briefly: Ratio of MBC for Staphylococcus aureus Microbank 14001 to MIC for Staphylococcus aureus Microbank 14001. It is filed as functional. In a few lines: as §1
For another assay, the system named is Escherichia coli. The assay can be described thus: Antimicrobial activity against Escherichia coli ATCC 25922 after 18 hrs by broth microdilution method. Type of assay: functional. To be noted: ATCC 25922, 18 h.
In a further assay the test system is Klebsiella pneumoniae. The assay can be described thus: Antimicrobial activity against Klebsiella pneumoniae ATCC 13883 after 18 hrs by broth microdilution method. To be noted: ATCC 13883, 18 h. It is filed as functional.
The next assay has as its system Proteus mirabilis. Briefly: Antimicrobial activity against Proteus mirabilis ATCC 12453 after 18 hrs by broth microdilution method. It is filed as functional. To be noted: ATCC 12453, 18 h.
In the next assay the test system is Pseudomonas aeruginosa. Briefly: Antimicrobial activity against Pseudomonas aeruginosa ATCC 9027 after 18 hrs by broth microdilution method. It is filed as functional. To be noted: ATCC 9027, 18 h.
The next assay deals with HEK293. Briefly: Cytotoxicity against HEK293 cells after 72 hrs by MTT assay. It is filed as cell-based. To be noted: Homo sapiens, HEK293, 48 h; in the assay text read “48 hrs” for “72 hrs”. The gist of the method:
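HEK-293 (ATCC CRL-1573) in MEM with 10% FBS plus penicillin/streptomycin, seeded 3 x 10^5 cells/well, 24 h at 37 °C, 5% CO2. Treated with compounds diluted from 50 mg/mL DMSO stock into medium with 2% FBS for 48 h. Viability by MTT formazan readout; EC50 relative to control cells, mean ± SD of three independent experiments.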

A further assay has as its target DNA gyrase (Escherichia coli, UniProt P0AES4+P0AES6). Briefly: Inhibition of Escherichia coli DNA gyrase after 1 hr by agarose gel electrophoresis. It is filed as protein-complex assay.
A short description of assay [8]: Inhibition of Escherichia coli DNA topoisomerase 4 using kDNA as substrate after 1 hr by agarose gel electrophoresis. The gist of the method: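 E. coli topoisomerase IV decatenation kit: kDNA (0.5 µg) with 1 U enzyme in supplied buffer plus varying compound levels, 37 °C for 1 h. Stopped as for the gyrase assay, then 1% agarose in TAE, 1.5 h at 80 V, ethidium bromide. IC50 = concentration blocking 50% conversion to decatenated minicircles, by gel densitometry.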

Assay [9] concerns Staphylococcus aureus. Briefly: Ratio of ciprofloxacin MIC to compound MIC for methicillin-susceptible Staphylococcus aureus ATCC 6538. It is filed as functional.

Converted amounts (≈) assume the structure as drawn.

The term MIC denotes the smallest concentration in the dilution series that meets the test's criterion for growth inhibition. Broadly, the EC50 is the midpoint of the concentration-response curve. A low value points to a more potent agent. As to `O=C(O)c1cn(C2CC2)c2cc(N3CCN(Cn4nc(-c5cccc(O)c5)n(-c5ccccc5)c4=S)CC3)c(F)cc2c1=O`, the minimal inhibitory concentration (MIC) amounted to 0.8 µM (≈ 0.49 µg/mL) in the assay on Staphylococcus aureus [1]; 0.39 µM (≈ 0.239 µg/mL) with Staphylococcus aureus [2]; 0.39 µM (≈ 0.239 µg/mL) against Staphylococcus aureus [3]; 0.19 µM (≈ 0.116 µg/mL) in [4]; 0.098 µM (≈ 0.06 µg/mL) in the assay with Bacillus subtilis; 0.19 µM (≈ 0.116 µg/mL) in the assay with Bacillus cereus. Besides, the MIC with Micrococcus luteus came out at 1.6 µM (≈ 0.98 µg/mL); with Escherichia coli it was 0.012 µM (≈ 0.00735 µg/mL); in the assay on Klebsiella pneumoniae it was 0.049 µM (≈ 0.03 µg/mL); against Proteus mirabilis, 0.024 µM (≈ 0.0147 µg/mL); in the assay on Pseudomonas aeruginosa, 0.19 µM (≈ 0.116 µg/mL). The Ratio entry with Staphylococcus aureus [5], with Staphylococcus aureus [6] and with Staphylococcus aureus [7] was “<=4” throughout. The compound further yielded an EC50 with HEK293 of 140 µM.

A word on the IC50: it is the concentration needed to halve the response being measured. For `CCCc1nn(CN2CCN(c3cc4c(cc3F)c(=O)c(C(=O)O)cn4C3CC3)CC2)c(=S)n1-c1cccc(I)c1`, the results for the half-inhibitory concentration (IC50) (on DNA gyrase; in assay [8]) were 6.28 µM and 155 µM, respectively.

Consider `O=C(O)c1cn(C2CC2)c2cc(N3CCN(Cn4nc(-c5cccc(O)c5)n(Cc5ccc(F)cc5)c4=S)CC3)c(F)cc2c1=O`, for which the MIC in the assay with Staphylococcus aureus [1] stood at 0.37 µM (≈ 0.239 µg/mL); against Staphylococcus aureus [2], 0.093 µM (≈ 0.06 µg/mL); with Staphylococcus aureus [3], 0.37 µM (≈ 0.239 µg/mL); in assay [4] it was 0.19 µM (≈ 0.122 µg/mL); with Bacillus subtilis, 0.023 µM (≈ 0.0148 µg/mL); against Bacillus cereus it was 0.093 µM (≈ 0.06 µg/mL). Moreover, the minimum inhibitory concentration (MIC) against Micrococcus luteus stood at 0.76 µM (≈ 0.49 µg/mL); with Escherichia coli, 0.006 µM (≈ 0.00387 µg/mL); in the assay on Klebsiella pneumoniae, 0.046 µM (≈ 0.0297 µg/mL); with Proteus mirabilis it was 0.006 µM (≈ 0.00387 µg/mL); in the assay on Pseudomonas aeruginosa, 0.093 µM (≈ 0.06 µg/mL). For the same compound, the Ratio is on record as 8 in the assay on Staphylococcus aureus [9], “<=4” in the assay with Staphylococcus aureus [5], “<=4” with Staphylococcus aureus [6] and “<=4” in the assay on Staphylococcus aureus [7]. Also, in the assay with HEK293, the EC50 was found to be 69.5 µM.

For the compound `O=C(O)c1cn(C2CC2)c2cc(N3CCNCC3)c(F)cc2c1=O` [CIPROFLOXACIN], the minimal inhibitory concentration (MIC) turned out to be 2.96 µM (≈ 0.981 µg/mL) against Staphylococcus aureus [1]; 0.72 µM (≈ 0.239 µg/mL) with Staphylococcus aureus [2]; 1.48 µM (≈ 0.49 µg/mL) in assay [4]; 0.09 µM (≈ 0.0298 µg/mL) with Bacillus subtilis; 0.36 µM (≈ 0.119 µg/mL) against Bacillus cereus; 5.88 µM (≈ 1.95 µg/mL) against Micrococcus luteus. Besides, the MIC worked out at 0.024 µM (≈ 0.00795 µg/mL) against Escherichia coli, 0.36 µM (≈ 0.119 µg/mL) against Klebsiella pneumoniae, 0.045 µM (≈ 0.0149 µg/mL) against Proteus mirabilis and 0.72 µM (≈ 0.239 µg/mL) with Pseudomonas aeruginosa. Half-maximal inhibition in assay [8] (IC50) was put at 80 µM.

For `O=C(O)c1cn(C2CC2)c2cc(N3CCN(Cn4nc(-c5cccc(O)c5)n(-c5cc(Cl)cc(Cl)c5)c4=S)CC3)c(F)cc2c1=O`, the half-maximal inhibitory concentration (IC50) against DNA gyrase was 6.05 µM; in assay [8], 78.7 µM.

Consider `O=C(O)c1cn(C2CC2)c2cc(N3CCN(Cn4nc(-c5ccccc5O)n(Cc5ccccc5)c4=S)CC3)c(F)cc2c1=O`, for which the MIC amounted to 0.38 µM (≈ 0.238 µg/mL) in the assay on Staphylococcus aureus [1]; 0.19 µM (≈ 0.119 µg/mL) against Staphylococcus aureus [2]; 0.38 µM (≈ 0.238 µg/mL) against Staphylococcus aureus [3]; 0.38 µM (≈ 0.238 µg/mL) in assay [4]; 0.048 µM (≈ 0.0301 µg/mL) against Bacillus subtilis; 0.19 µM (≈ 0.119 µg/mL) with Bacillus cereus. Also, the MIC with Micrococcus luteus came to 1.56 µM (≈ 0.978 µg/mL); with Escherichia coli, 0.006 µM (≈ 0.00376 µg/mL); in the assay with Klebsiella pneumoniae it was 0.096 µM (≈ 0.0602 µg/mL); in the assay with Proteus mirabilis, 0.024 µM (≈ 0.015 µg/mL); against Pseudomonas aeruginosa it was 0.096 µM (≈ 0.0602 µg/mL). Also, the Ratio entry in the assay on Staphylococcus aureus [5], with Staphylococcus aureus [6] and in the assay with Staphylococcus aureus [7] was “<=4” each time. The same compound registered a 50% effective concentration (EC50) in the assay on HEK293 of 69.1 µM.

Turning to `COc1ccc(-n2c(-c3cccc(O)c3)nn(CN3CCN(c4cc5c(cc4F)c(=O)c(C(=O)O)cn5C4CC4)CC3)c2=S)cc1`, the MIC in the assay on Staphylococcus aureus [1] was found to be 0.74 µM (≈ 0.476 µg/mL); against Staphylococcus aureus [2], 0.37 µM (≈ 0.238 µg/mL); against Staphylococcus aureus [3], 0.093 µM (≈ 0.0598 µg/mL); in assay [4], 0.19 µM (≈ 0.122 µg/mL); against Bacillus subtilis, 0.37 µM (≈ 0.238 µg/mL); against Bacillus cereus, 0.19 µM (≈ 0.122 µg/mL). In addition, the MIC in the assay with Micrococcus luteus turned out to be 1.52 µM (≈ 0.977 µg/mL); against Escherichia coli it was 0.006 µM (≈ 0.00386 µg/mL); in the assay with Klebsiella pneumoniae, 0.093 µM (≈ 0.0598 µg/mL); against Proteus mirabilis it was 0.047 µM (≈ 0.0302 µg/mL); in the assay with Pseudomonas aeruginosa, 0.19 µM (≈ 0.122 µg/mL). Also, the Ratio entry with Staphylococcus aureus [5], in the assay on Staphylococcus aureus [6] and in the assay on Staphylococcus aureus [7] was “<=4” each time. The compound also showed a concentration giving a half-maximal response (EC50) in the assay with HEK293 of 114 µM.

As to `O=C(O)c1cn(C2CC2)c2cc(N3CCN(Cn4nc(-c5cccc(O)c5)n(-c5cccc(I)c5)c4=S)CC3)c(F)cc2c1=O`, the figures for the IC50 (against DNA gyrase; in [8]) were 9.78 µM and 78.1 µM, respectively.
